Data as given in ChEMBL document CHEMBL3868624, “Design, synthesis, biological evaluation, and molecular modeling studies of chalcone-rivastigmine hybrids as cholinesterase inhibitors” (Bioorg Med Chem, 2017).
The source made the active and inactive calls. No cut-off for these calls is given here.

Columns and labels:
Cholinesterase [1] = target: T1, Cholinesterase (Homo sapiens, UniProt P06276); assay: Inhibition of human serum BChE using S-Butyrylthiocholine iodide as substrate at 10 uM preincubated for 15 mins followed by substrate addition by Ellman's method
T1 sequence (P06276 whole entry): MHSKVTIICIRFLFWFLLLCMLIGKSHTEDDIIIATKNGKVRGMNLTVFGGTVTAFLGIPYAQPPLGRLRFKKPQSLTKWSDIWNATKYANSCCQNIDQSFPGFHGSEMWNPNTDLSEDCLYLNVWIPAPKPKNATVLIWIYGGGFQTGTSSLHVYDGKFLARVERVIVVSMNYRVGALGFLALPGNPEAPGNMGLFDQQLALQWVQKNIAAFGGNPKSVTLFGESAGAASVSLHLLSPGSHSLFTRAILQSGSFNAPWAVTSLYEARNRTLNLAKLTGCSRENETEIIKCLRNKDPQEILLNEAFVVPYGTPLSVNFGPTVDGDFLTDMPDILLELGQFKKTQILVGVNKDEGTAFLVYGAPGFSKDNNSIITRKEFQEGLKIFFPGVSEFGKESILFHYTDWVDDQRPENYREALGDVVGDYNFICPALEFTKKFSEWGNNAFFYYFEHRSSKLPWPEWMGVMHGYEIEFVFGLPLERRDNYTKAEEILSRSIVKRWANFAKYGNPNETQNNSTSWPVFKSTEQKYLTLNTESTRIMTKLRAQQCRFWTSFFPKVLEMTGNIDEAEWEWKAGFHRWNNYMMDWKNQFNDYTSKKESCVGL

[2] = Cytotoxicity against human SH-SY5Y cells assessed as cell viability at 25 uM after 48 hrs by MTT assay relative to control; type: toxicity, cell-based; settings: read-out: Activity
Method in brief: (§1)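 SH-SY5Y cells seeded at 5×10³ per well and grown 16-18 h, then exposed to 6.25, 12.5, 25, 50 or 100 µM compound for 48 h. MTT (2.5 mg/mL solution) was added for 4 h at 37 °C, 5% CO₂. Formazan was dissolved in DMSO and absorbance read at 490 nm. Viability is relative to control, mean ± SEM of experiments in triplicate.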

Cholinesterase [3] = target: T1, Cholinesterase; assay: Inhibition of human serum BChE using S-Butyrylthiocholine iodide as substrate preincubated for 15 mins followed by substrate addition by Ellman's method
Method in brief: (§2)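 Ellman assay in phosphate buffer pH 8.0 (0.08 M Na₂HPO₄/0.02 M NaH₂PO₄). hAChE at 0.004 U/mL or hBChE at 0.002 U/mL was preincubated with compound for 15 min at 37 °C. DTNB and ATC (hAChE) or BTC (hBChE) were added, each 50 µM final. A412 was read over 5 min and inhibition set against no-compound wells. IC50 from a variable-slope fit, mean ± SD of three independent experiments.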

[4] = Cytotoxicity against human SH-SY5Y cells assessed as cell viability at 100 uM after 48 hrs by MTT assay relative to control; type: toxicity, cell-based; settings: read-out: Activity; method in brief: as §1
[5] = Cytotoxicity against human SH-SY5Y cells assessed as cell viability at 12.5 uM after 48 hrs by MTT assay relative to control; type: toxicity, cell-based; settings: read-out: Activity; method in brief: as §1
[6] = Cytotoxicity against human SH-SY5Y cells assessed as cell viability at 6.25 uM after 48 hrs by MTT assay relative to control; type: toxicity, cell-based; settings: read-out: Activity; method in brief: as §1
[7] = Cytotoxicity against human SH-SY5Y cells assessed as cell viability at 50 uM after 48 hrs by MTT assay relative to control; type: toxicity, cell-based; settings: read-out: Activity; method in brief: as §1
Acetylcholinesterase [8] = target: T2, Acetylcholinesterase (Homo sapiens, UniProt P22303); assay: Inhibition of human recombinant AChE using acetylthiocholine iodide as substrate preincubated for 15 mins followed by substrate addition by Ellman's method; method in brief: as §2
T2 sequence (P22303 whole entry): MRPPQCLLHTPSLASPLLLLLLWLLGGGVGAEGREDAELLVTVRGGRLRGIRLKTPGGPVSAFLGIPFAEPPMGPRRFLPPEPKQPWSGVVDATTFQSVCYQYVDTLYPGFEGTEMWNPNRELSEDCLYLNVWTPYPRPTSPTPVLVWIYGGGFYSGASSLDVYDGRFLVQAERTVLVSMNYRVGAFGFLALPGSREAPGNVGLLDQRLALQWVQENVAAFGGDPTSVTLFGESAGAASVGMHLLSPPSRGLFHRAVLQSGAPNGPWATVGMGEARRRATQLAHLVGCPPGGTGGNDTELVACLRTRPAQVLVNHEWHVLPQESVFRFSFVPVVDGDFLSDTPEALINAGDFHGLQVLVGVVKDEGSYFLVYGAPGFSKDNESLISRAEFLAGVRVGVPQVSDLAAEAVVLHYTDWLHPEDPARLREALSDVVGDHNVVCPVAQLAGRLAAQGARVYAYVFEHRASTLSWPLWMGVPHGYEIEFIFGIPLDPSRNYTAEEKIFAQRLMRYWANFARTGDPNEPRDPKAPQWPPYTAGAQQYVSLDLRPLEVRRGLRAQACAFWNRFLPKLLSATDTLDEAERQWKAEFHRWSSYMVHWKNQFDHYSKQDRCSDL

SH-SY5Y = assay: Antioxidant activity against t-BHP-induced oxidative stress in human SH-SY5Y cells assessed as inhibition of ROS production at 1 to 5 uM after 24 hrs by DCFH-DA probe based flow cytometric analysis; type: functional, cell-based
Method in brief: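 SH-SY5Y cells seeded at 5×10^4 per well, left 16-18 h, then exposed to compound for 24 h. Cells were washed in PBS and loaded with 5 μM DCFH-DA together with 100 μM t-BHP in PBS, 30 min at 37 °C, 5% CO2. After washing and resuspension, flow cytometry read ex 488/em 525 nm. Value reported as (FIsample−FIblank)/(FIcontrol−FIblank)×100%, untreated cells as control, curcumin as positive control.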

Cholinesterase [9] = target: T1, Cholinesterase; assay: Non-competitive inhibition of human serum BChE using S-Butyrylthiocholine iodide as substrate preincubated for 15 mins followed by substrate addition by Lineweaver-Burk plot analysis
Method in brief: (§3)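 For kinetics, hAChE (0.004 U/mL) or hBChE (0.002 U/mL) was preincubated 15 min at 37 °C with inhibitor at three concentrations spanning 100-900 nM. DTNB was then added, followed by ATC or BTC at six serial concentrations from 0.125 to 1 mM. A412 was read for 5 min at 1-min intervals. Km and Vmax came from Michaelis-Menten fits, and mechanism from Lineweaver-Burk plots.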

Acetylcholinesterase [10] = target: T2, Acetylcholinesterase; assay: Non-competitive inhibition of human recombinant AChE using acetylthiocholine iodide as substrate preincubated for 15 mins followed by substrate addition by Lineweaver-Burk plot analysis; method in brief: as §3

Compound	inhibition (Cholinesterase [1])	viability at 48 h, 25 µM [2]	IC50 (Cholinesterase [3])	viability at 48 h, 100 µM [4]	viability at 48 h, 12.5 µM [5]	viability at 48 h, 6.25 µM [6]	viability at 48 h, 50 µM [7]	IC50 (Acetylcholinesterase [8])	inhibition (SH-SY5Y)	Ki (Cholinesterase [9])	Ki (Acetylcholinesterase [10])
CN(C)C(=O)Oc1ccccc1C(=O)/C=C/c1ccc(O)cc1	< 50%										
CCN(C)C(=O)Oc1cccc(C(=O)/C=C/c2ccc(OC)cc2)c1	> 50%	85.1%	3.93 µM	0.63%	100%	101%	66.3%				
CCN(C)C(=O)Oc1cccc(/C=C/C(=O)c2ccc(O)cc2)c1	> 50%	60.2%	2.52 µM	2.97%	88.7%	95.1%	16.6%				
CCN(C)C(=O)Oc1ccc(C(=O)/C=C/c2ccc(OC)cc2)cc1	> 50%	83.2%	7.36 µM	0.22%	86.1%	95.5%	52.7%				
CC(C)N(C(=O)Oc1cccc(C(=O)/C=C/c2ccc(O)cc2)c1)C(C)C	< 50%										
COc1ccc(/C=C/C(=O)c2ccc(OC(=O)N(C)C)cc2)cc1	< 50%										
COc1ccc(/C=C/C(=O)c2cccc(O)c2)cc1	< 50%										
COc1ccc(/C=C/C(=O)c2cccc(OC(=O)N(C)C)c2)cc1	> 50%	74.3%	3.37 µM	0.67%	95.3%	101%	20%	8.05 µM			
CN(C)C(=O)Oc1ccc(/C=C/C(=O)c2cccc(O)c2)cc1	< 50%										
CCN(C)C(=O)Oc1ccccc1C(=O)/C=C/c1ccc(O)cc1	> 50%	64.7%	4.37 to 5.97 µM	52.2%	76.4%	86%	51.7%				
COc1cc(/C=C/C(=O)CC(=O)/C=C/c2ccc(O)c(OC)c2)ccc1O									Active		
CCN(C)C(=O)Oc1cc(OC(=O)N(C)CC)cc(C(=O)/C=C/c2ccc(O)cc2)c1	< 50%										
CCN(CC)C(=O)Oc1cccc(C(=O)/C=C/c2ccc(O)cc2)c1	< 50%										
CN(C)C(=O)Oc1ccc(/C=C/C(=O)c2ccc(O)cc2)cc1	> 50%	60.4%	4.48 µM	13.1%	86.6%	100%	28.9%				
CCN(C)C(=O)Oc1cccc([C@H](C)N(C)C)c1 [RIVASTIGMINE]		86.6%		56.4%	94.7%	98.5%	72.7%				
CN(C)C(=O)Oc1cc(OC(=O)N(C)C)cc(C(=O)/C=C/c2ccc(O)cc2)c1	< 50%										
CCN(C)C(=O)Oc1cccc(C(=O)/C=C/c2ccc(O)cc2)c1	> 50%	49.2%	4.37 µM	5.42%	68%	96.2%	17.4%				
CN(C)C(=O)Oc1cccc(/C=C/C(=O)c2ccc(O)cc2)c1	> 50%	46.2%	2.19 µM	4.37%	69.9%	83.9%	11.2%				
COc1ccc(/C=C/C(=O)c2ccc(O)cc2)cc1	< 50%										
CCN(C)C(=O)Oc1ccc(/C=C/C(=O)c2cccc(O)c2)cc1	> 50%	67.1%	5.6 µM	0.81%	93.9%	96.1%	16.5%				
CN(C)C(=O)Oc1cccc(C(=O)/C=C/c2ccc(O)cc2)c1	> 50%	94.6%	0.36 µM	48.3%	96.5 to 96.7%	102%	71.8%	0.87 µM		0.16 µM	0.52 µM
CCN(C)C(=O)Oc1cccc(/C=C/C(=O)c2cccc(O)c2)c1	> 50%	53%	2.87 µM	0.16%	88.2%	101%	11.2%				
CN(C)C(=O)Oc1ccc(C(=O)/C=C/c2ccc(O)cc2)cc1	< 50%										
CCN(C)C(=O)Oc1ccc(/C=C/C(=O)c2ccc(O)cc2)cc1	> 50%	51.5%	6.08 µM	1.39%	80.8%	91.7%	22.4%				
COc1ccc(/C=C/C(=O)c2cccc(OC(=O)N(C(C)C)C(C)C)c2)cc1	< 50%										
CCN(C)C(=O)Oc1ccc(C(=O)/C=C/c2ccc(O)cc2)cc1	< 50%										
CN(C)C(=O)Oc1cccc(/C=C/C(=O)c2cccc(O)c2)c1	> 50%	57.1%	1.91 µM	1.03%	82.6%	85.9%	15.1%				
CCN(CC)C(=O)Oc1cccc(C(=O)/C=C/c2ccc(OC)cc2)c1	< 50%										
